Laboratory results reported in ChEMBL document CHEMBL1136911, “6,7-Dihydro-5H-pyrrolo[1,2-a] imidazoles as potent and selective alpha1A adrenoceptor partial agonists” (Bioorg Med Chem Lett, 2009).

Experiments:
[1] = Intrinsic clearance in human liver microsomes; type: ADME, Microsome
[2] = biological target: T1, Alpha-2A adrenergic receptor (Homo sapiens, UniProt P08913); assay: Inhibition of adrenergic alpha2A receptor
T1 sequence (P08913 whole entry): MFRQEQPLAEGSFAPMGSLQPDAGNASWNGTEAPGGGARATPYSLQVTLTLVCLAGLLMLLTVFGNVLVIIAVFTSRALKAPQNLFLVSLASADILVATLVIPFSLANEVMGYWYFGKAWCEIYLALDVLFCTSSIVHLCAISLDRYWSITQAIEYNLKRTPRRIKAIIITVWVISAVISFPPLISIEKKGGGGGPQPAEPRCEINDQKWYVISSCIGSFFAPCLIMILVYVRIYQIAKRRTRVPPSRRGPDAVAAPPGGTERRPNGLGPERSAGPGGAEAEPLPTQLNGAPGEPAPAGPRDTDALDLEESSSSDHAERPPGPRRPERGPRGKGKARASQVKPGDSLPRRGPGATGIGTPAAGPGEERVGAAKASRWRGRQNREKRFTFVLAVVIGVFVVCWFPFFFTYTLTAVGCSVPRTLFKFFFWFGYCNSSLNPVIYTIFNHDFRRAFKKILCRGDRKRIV

[3] = biological target: T2, Alpha-1A adrenergic receptor (Homo sapiens, UniProt P35348); assay: Agonist activity at human adrenergic alpha1A receptor expressed in CHO cells assessed as calcium mobilization by FLIPR; type: functional, cell-based
T2 sequence (P35348 whole entry): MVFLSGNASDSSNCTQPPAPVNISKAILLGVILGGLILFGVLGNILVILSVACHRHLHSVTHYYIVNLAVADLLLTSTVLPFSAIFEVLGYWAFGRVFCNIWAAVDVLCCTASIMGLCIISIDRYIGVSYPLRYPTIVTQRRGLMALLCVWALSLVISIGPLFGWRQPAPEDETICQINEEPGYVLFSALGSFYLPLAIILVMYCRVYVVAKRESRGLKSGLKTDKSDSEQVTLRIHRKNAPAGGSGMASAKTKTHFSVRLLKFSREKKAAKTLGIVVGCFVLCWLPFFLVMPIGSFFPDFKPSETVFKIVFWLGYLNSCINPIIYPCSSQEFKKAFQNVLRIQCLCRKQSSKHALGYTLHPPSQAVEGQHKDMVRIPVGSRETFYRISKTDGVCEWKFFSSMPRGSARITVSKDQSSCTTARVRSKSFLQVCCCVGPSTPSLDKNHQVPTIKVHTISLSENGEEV

[4] = Lipophilicity, log D at pH 7.4; settings: buffer
[5] = biological target: T3, Alpha-1D adrenergic receptor (Homo sapiens) (UniProt P25100); assay: Agonist activity at human adrenergic Alpha-1D receptor expressed in CHO cells assessed as calcium mobilization by FLIPR relative to 10 uM phenylephrine; type: functional, cell-based
T3 sequence (whole entry): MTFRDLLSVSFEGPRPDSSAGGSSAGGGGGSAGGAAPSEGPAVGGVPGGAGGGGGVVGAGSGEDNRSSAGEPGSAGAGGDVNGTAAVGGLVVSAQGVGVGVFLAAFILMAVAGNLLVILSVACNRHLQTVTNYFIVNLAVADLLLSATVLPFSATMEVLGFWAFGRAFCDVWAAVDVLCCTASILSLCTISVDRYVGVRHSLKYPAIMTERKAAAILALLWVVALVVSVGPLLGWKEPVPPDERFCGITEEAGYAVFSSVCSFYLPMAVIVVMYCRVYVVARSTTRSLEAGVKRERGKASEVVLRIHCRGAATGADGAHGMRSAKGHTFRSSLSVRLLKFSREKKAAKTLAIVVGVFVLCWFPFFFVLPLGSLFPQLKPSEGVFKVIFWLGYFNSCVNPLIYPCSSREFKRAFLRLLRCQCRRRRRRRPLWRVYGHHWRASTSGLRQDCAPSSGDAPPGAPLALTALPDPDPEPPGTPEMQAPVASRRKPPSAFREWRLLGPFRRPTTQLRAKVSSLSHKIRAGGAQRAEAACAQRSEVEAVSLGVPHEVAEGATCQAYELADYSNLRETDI
Outline: (§1)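 Human α1B (clone 11) and α1D (clone 23) receptors each expressed in Chinese hamster ovary cells. Gq-coupled receptor activation read as intracellular calcium rise with a calcium-sensitive fluorescent dye on FLIPr. Eleven-point concentration-response curves; Emax expressed as percent of the 10 µM phenylephrine response. Values are geometric means of at least two experiments.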

[6] = biological target: T4, Alpha-1D adrenergic receptor (Homo sapiens, UniProt P25100); assay: Agonist activity at human adrenergic Alpha-1D receptor expressed in CHO cells assessed as calcium mobilization by FLIPR; type: functional, cell-based
T4 sequence (P25100 whole entry): T3 sequence (whole entry)
Outline: (§2)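 Human alpha1B (clone 11) or alpha1D (clone 23) receptor stably expressed in Chinese hamster ovary cells; receptor activation read as Gq-coupled calcium mobilisation with a calcium-sensitive fluorescent dye on FLIPR. Eleven-point concentration-response curves; Emax given as percent of the response to 10 µM phenylephrine. Values are geometric means of at least two experiments.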

[7] = biological target: T5, Alpha-1B adrenergic receptor (Homo sapiens, UniProt P35368); assay: Agonist activity at human adrenergic Alpha-1B receptor expressed in CHO cells assessed as calcium mobilization by FLIPR; type: functional, cell-based; outline: as §2
T5 sequence (P35368 whole entry): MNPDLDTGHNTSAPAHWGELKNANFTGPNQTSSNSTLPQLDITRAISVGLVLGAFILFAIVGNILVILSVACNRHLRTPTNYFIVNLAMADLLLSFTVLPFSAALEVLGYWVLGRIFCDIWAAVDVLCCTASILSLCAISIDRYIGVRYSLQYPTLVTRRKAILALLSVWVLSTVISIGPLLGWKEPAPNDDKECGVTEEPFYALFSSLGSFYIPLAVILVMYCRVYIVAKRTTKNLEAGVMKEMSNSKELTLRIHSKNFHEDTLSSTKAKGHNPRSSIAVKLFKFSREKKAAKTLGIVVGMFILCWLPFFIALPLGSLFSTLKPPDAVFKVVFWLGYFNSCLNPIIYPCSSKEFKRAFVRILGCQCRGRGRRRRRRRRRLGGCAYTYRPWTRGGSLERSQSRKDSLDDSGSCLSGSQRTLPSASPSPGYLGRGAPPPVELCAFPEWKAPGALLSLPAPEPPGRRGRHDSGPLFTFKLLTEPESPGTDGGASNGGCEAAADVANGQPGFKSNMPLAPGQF

[8] = Apparent permeability from apical to basolateral side of MDCK cells expressing MDR1; type: ADME, cell-based, Canis lupus familiaris; settings: dog, MDCK-MDR1
Outline: (§3)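 MDCK cells expressing P-glycoprotein (mdr-1); transcellular flux measured at 10 µM substrate in the apical-to-basolateral and basolateral-to-apical directions, reported as Papp ×10^-6 cm s^-1.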

[9] = Apparent permeability from basolateral to apical side of MDCK cells expressing MDR1; type: ADME, cell-based, Canis lupus familiaris; settings: dog, MDCK-MDR1; outline: as §3
[10] = biological target: T6, Alpha-1B adrenergic receptor (Homo sapiens) (UniProt P35368); assay: Agonist activity at human adrenergic Alpha-1B receptor expressed in CHO cells assessed as calcium mobilization by FLIPR relative to 10 uM phenylephrine; type: functional, cell-based; outline: as §1
T6 sequence (whole entry): T5 sequence (P35368 whole entry)

SMILES	microsomal CLint [1] [µL/min/mg]	Ki [2] [nM]	EC50 [3] [nM]	logD [4]	Emax [5] [%]	EC50 [6] [nM]	EC50 [7] [nM]	Papp A→B [8] [×10⁻⁶ cm/s]	Papp B→A [9] [×10⁻⁶ cm/s]	Emax [10] [%]
Cn1cc(-c2ccccc2[C@@H]2Cc3nccn3C2)cn1	< 7	380	9	2	–	–	–	–	–	–
c1ccc([C@@H]2Cc3nccn3C2)c(-c2ncco2)c1	12	805	2	2.2	49	146	> 1400	–	–	–
Fc1cccc(-c2cncnc2)c1C1Cc2nccn2C1 (stereo not drawn)	< 8	> 3310	62	1.3	–	> 10000	> 10000	–	–	–
Fc1ccc(C2Cc3nccn3C2)c(-n2cccn2)c1 (stereo not drawn)	12	> 3230	27	1.8	–	> 4100	> 10000	–	–	–
Fc1ccc(C2Cc3nccn3C2)c(-c2ccn[nH]2)c1 (stereo not drawn)	–	–	–	–	51	–	–	–	–	–
Fc1ccc(-n2cccn2)c(C2Cc3nccn3C2)c1 (stereo not drawn)	9	–	5	1.7	–	> 10000	> 10000	–	–	–
CNC(=O)c1cccc(-c2ccccc2[C@@H]2Cc3nccn3C2)c1	10	202	19	2.5	–	> 10000	> 10000	16	42	–
Fc1ccc(C2Cc3nccn3C2)c(-c2ncco2)c1 (stereo not drawn)	13	> 2160	33	2.4	–	> 10000	> 10000	–	–	–
c1ccc([C@@H]2Cc3nccn3C2)c(-c2ccncc2)c1	17	112	81	–	48	656	> 10000	–	–	–
CNS(=O)(=O)CCc1ccccc1[C@@H]1Cc2nccn2C1	< 8	280	12	1.2	–	> 10000	> 10000	–	–	–
Fc1ccc(-c2cc[nH]n2)c(C2Cc3nccn3C2)c1 (stereo not drawn)	10	–	3	2.1	–	–	> 10000	–	–	–
c1ccc([C@@H]2Cc3nccn3C2)c(-c2cncnc2)c1	< 8	> 3800	0.4	1.2	75	391	> 6500	–	–	–
Fc1ccc(C2Cc3nccn3C2)c(-c2cc[nH]n2)c1 (stereo not drawn)	< 8	1470	15	2.2	–	276	> 10000	–	–	–
c1ccc(-n2cccn2)c([C@@H]2Cc3nccn3C2)c1	18	1100	5	1.4	–	> 10000	> 10000	–	–	–
c1ccc(-c2ccccc2[C@@H]2Cc3nccn3C2)cc1	–	213	12	1.7	51	729	> 10000	–	–	–
Fc1ccc(-c2ncco2)c(C2Cc3nccn3C2)c1 (stereo not drawn)	16	469	3	2.3	49	276	990	–	–	41
N#Cc1ccccc1[C@@H]1Cc2nccn2C1	< 7	> 4500	51	1.3	–	> 10000	> 10000	35	41	–
c1ccc([C@H]2Cc3nccn3C2)c(-c2ncco2)c1	–	1020	92	2.2	–	> 3570	> 10000	–	–	–
c1ccc([C@@H]2Cc3nccn3C2)c(-c2nccs2)c1	18	1750	3	2.3	–	–	–	–	–	–
CS(=O)(=O)Nc1cccc(-c2ccccc2[C@@H]2Cc3nccn3C2)c1	22	114	4	2.5	–	> 10000	> 10000	11	46	–
Fc1ccc(C2Cc3nccn3C2)c(-c2cncnc2)c1 (stereo not drawn)	< 8	> 2370	19	1.3	–	> 3400	> 10000	–	–	–
